Common to all, as to type: functional
Assay [1] deals with Mus musculus. Nature of the assay: L-1210 mouse leukemia life prolongation activity was measured as T/C (mean survival time of treated animals divided by the mean survival time of the controls times 100) at dose 80 mg/kg. The procedure, abridged:
(§1)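 In vivo L-1210 leukemia in mice, run by NCI contractors by standard procedures. Two intraperitoneal doses given, on day 1 and day 5 of the study. Readout is mean survival time of treated animals over that of controls, ×100 (T/C).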

Assay [2] concerns Mus musculus. Nature of the assay: L-1210 mouse leukemia life prolongation activity was measured as T/C (mean survival time of treated animals divided by the mean survival time of the controls times 100) at dose 10 mg/kg. In outline:
as §1

In assay [3] the test system is Mus musculus. Kind of assay: L-1210 mouse leukemia life prolongation activity was measured as T/C (mean survival time of treated animals divided by the mean survival time of the controls times 100) at dose 20 mg/kg. In outline:
as §1

The test system of assay [4] is Mus musculus. Kind of assay: L-1210 mouse leukemia life prolongation activity was measured as T/C (mean survival time of treated animals divided by the mean survival time of the controls times 100) at dose 40 mg/kg. The procedure, abridged: as §1
Assay [5] deals with Mus musculus. Nature of the assay: L-1210 mouse leukemia life prolongation activity was measured as T/C (mean survival time of treated animals divided by the mean survival time of the controls times 100) at dose 2.5 mg/kg. The procedure, abridged: as §1
Assay [6] has as its system Mus musculus. Nature of the assay: L-1210 mouse leukemia life prolongation activity was measured as T/C (mean survival time of treated animals divided by the mean survival time of the controls times 100) at dose 5 mg/kg. The procedure, abridged: as §1
Assay [7] has as its system Mus musculus. Kind of assay: L-1210 mouse leukemia life prolongation activity was measured as T/C(mean survival time of treated animals divided by the mean survival time of the controls times 100) at dose 2.5 mg/kg. In outline:
as §1

Assay [8] has as its system Mus musculus. Nature of the assay: L-1210 mouse leukemia life prolongation activity was measured as T/C (mean survival time of treated animals divided by the mean survival time of the controls times 100) at dose 1.25 mg/kg. In outline:
as §1

Structures are written as SMILES.

As to `CC[C@@](O)(C(=O)[O-])c1cc2n(c(=O)c1CO)Cc1cc3ccccc3nc1-2.[Na+]`, the T/C in the assay on Mus musculus [1] amounted to 215; with Mus musculus [2], 126; in the assay with Mus musculus [3], 167; with Mus musculus [4], 181.

Turning to `CC[C@]1(O)C(=O)OCc2c1cc1n(c2=O)Cc2cc3ccccc3nc2-1`, the T/C came to 118 with Mus musculus [2], 114 in the assay on Mus musculus [5], 132 with Mus musculus [3] and 114 in the assay on Mus musculus [6].

With `CC[C@@]1(O)C(=O)OCc2c1cc1n(c2=O)Cc2cc3ccccc3nc2-1` [CAMPTOTHECIN], the T/C was 147 with Mus musculus [7], 129 in the assay with Mus musculus [8], 250 in the assay with Mus musculus [2] and 185 in the assay on Mus musculus [6].

The values above are taken from ChEMBL document CHEMBL1123574, “Plant antitumor agents. 28. Resolution of a key tricyclic synthon, 5'(RS)-1,5-dioxo-5'-ethyl-5'-hydroxy-2'H,5'H,6'H-6'-oxopyrano[3' ,4'- f]delta 6,8-tetrahydro-indolizine: total synthesis and antitumor activity of 20(S)- and 20(R)-camptothecin” (1987).
